Data reported in ChEMBL document CHEMBL4371071, “Muscarinic agonist, (±)-quinuclidin-3-yl-(4-fluorophenethyl)(phenyl)carbamate: High affinity, but low subtype selectivity for human M1 - M5 muscarinic acetylcholine receptors” (Bioorg Med Chem Lett, 2019).

How the values were obtained:
[1] = target: T1, Muscarinic acetylcholine receptor M2 (Homo sapiens) (UniProt P08172); assay: Displacement of [3H]NMS from human M2 AChR expressed in CHO cell membranes at 100 uM after 1 to 2 hrs by liquid scintillation spectrometry method relative to control
T1 sequence (whole entry): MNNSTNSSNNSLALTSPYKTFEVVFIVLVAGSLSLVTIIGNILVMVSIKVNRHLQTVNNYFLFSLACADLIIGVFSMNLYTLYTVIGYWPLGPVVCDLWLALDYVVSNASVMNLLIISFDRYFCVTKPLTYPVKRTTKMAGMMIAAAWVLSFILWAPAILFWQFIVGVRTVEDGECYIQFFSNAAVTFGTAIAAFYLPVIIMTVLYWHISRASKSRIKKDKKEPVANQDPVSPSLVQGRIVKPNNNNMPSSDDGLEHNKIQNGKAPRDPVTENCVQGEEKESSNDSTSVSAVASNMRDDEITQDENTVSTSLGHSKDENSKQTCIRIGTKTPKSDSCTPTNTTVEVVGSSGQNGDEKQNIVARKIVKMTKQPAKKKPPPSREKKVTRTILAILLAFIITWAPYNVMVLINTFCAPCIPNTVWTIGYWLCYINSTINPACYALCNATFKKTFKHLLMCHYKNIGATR
Summary of the method: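 CHO membranes expressing the human subtype (20 µg protein/well) with 0.3 nM [3H]NMS and analog (1 nM–100 µM) in 50 mM Tris-HCl pH 7.4, 2 h at 25 °C. Filtered on GF/B, washed, counted by scintillation. IC50 taken from curves to give Ki; three independent experiments in duplicate.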

[2] = target: T2, Muscarinic acetylcholine receptor M5 (Homo sapiens, UniProt P08912); assay: Displacement of [3H]NMS from human M5 AChR expressed in CHO cell membranes after 1 to 2 hrs by liquid scintillation spectrometry method
T2 sequence (P08912 whole entry): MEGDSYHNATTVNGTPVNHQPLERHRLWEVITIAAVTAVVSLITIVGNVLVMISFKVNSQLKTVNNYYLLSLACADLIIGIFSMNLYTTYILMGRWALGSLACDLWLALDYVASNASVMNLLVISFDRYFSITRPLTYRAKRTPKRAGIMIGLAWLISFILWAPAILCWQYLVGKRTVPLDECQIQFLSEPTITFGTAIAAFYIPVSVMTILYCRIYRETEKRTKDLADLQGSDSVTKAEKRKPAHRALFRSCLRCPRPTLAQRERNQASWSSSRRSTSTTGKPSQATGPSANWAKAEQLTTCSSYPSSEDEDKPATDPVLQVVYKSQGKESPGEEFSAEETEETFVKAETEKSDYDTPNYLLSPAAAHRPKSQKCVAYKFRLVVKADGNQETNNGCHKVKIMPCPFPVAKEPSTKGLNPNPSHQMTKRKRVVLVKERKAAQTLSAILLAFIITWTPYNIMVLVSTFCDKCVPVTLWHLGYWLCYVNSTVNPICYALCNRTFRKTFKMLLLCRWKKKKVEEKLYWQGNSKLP
Summary of the method: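 CHO membranes expressing human M5 (10 µg protein/well) with 0.3 nM [3H]NMS and analog (1 nM–100 µM) in 50 mM Tris-HCl pH 7.4, 2 h at 25 °C. Filtered on GF/B, counted by scintillation. IC50 converted to Ki; three independent experiments in duplicate.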

[3] = target: T3, Muscarinic acetylcholine receptor M5 (Homo sapiens) (UniProt P08912); assay: Displacement of [3H]NMS from human M5 AChR expressed in CHO cell membranes at 100 uM after 1 to 2 hrs by liquid scintillation spectrometry method relative to control
T3 sequence (whole entry): T2 sequence (P08912 whole entry)
Summary of the method: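 CHO membranes expressing human M5 (10 µg protein/well) with 0.3 nM [3H]NMS and analog (1 nM–100 µM) in 50 mM Tris-HCl pH 7.4, 2 h at 25 °C. […] Filtered on GF/B, counted by scintillation. IC50 converted to Ki; three independent experiments in duplicate.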

[4] = organism: Homo sapiens; assay: Selectivity ratio of Ki for displacement of [3H]NMS from human M1 AChR expressed in CHO cell membranes to Ki for displacement of [3H]NMS from human M5 AChR expressed in CHO cell membranes
[5] = target: T4, Muscarinic acetylcholine receptor M4 (Homo sapiens) (UniProt P08173); assay: Displacement of [3H]NMS from human M4 AChR expressed in CHO cell membranes at 100 uM after 1 to 2 hrs by liquid scintillation spectrometry method relative to control
T4 sequence (whole entry): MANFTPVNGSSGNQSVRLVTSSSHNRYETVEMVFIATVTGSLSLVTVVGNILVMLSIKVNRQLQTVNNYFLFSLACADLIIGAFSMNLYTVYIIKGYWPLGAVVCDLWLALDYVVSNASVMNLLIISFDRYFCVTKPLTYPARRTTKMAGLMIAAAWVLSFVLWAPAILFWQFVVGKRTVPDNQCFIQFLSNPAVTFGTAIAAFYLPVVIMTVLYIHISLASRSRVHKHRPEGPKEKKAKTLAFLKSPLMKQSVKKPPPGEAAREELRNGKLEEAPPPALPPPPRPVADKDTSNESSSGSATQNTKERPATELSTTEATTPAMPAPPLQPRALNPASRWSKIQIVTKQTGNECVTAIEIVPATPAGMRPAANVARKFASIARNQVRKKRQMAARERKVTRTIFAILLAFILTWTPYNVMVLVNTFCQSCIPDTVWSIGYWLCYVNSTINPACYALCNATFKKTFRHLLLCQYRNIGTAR
Summary of the method: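 CHO membranes expressing the human subtype (20 µg protein/well) with 0.3 nM [3H]NMS and analog (1 nM–100 µM) in 50 mM Tris-HCl pH 7.4, 2 h at 25 °C. […] Filtered on GF/B, washed, counted by scintillation. IC50 taken from curves to give Ki; three independent experiments in duplicate.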

[6] = target: T5, Muscarinic acetylcholine receptor M1 (Homo sapiens) (UniProt P11229); conditions: CHO, at 100 µM
T5 sequence (whole entry): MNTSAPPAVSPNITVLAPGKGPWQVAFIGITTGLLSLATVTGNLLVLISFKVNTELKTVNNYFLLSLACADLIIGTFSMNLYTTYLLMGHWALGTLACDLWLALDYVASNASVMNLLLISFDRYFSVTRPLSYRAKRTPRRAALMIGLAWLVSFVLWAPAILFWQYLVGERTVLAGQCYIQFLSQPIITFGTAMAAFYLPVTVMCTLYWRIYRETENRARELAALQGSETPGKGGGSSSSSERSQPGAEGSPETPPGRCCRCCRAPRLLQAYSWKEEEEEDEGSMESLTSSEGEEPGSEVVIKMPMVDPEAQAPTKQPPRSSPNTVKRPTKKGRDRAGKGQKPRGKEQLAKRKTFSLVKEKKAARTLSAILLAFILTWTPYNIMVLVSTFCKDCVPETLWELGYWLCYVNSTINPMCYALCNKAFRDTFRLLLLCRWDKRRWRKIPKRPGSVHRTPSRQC

[7] = target: Muscarinic acetylcholine receptor M3 (Homo sapiens, UniProt P20309); conditions: CHO, at 100 µM
Chain of Muscarinic acetylcholine receptor M3 (P20309 whole entry, looked up): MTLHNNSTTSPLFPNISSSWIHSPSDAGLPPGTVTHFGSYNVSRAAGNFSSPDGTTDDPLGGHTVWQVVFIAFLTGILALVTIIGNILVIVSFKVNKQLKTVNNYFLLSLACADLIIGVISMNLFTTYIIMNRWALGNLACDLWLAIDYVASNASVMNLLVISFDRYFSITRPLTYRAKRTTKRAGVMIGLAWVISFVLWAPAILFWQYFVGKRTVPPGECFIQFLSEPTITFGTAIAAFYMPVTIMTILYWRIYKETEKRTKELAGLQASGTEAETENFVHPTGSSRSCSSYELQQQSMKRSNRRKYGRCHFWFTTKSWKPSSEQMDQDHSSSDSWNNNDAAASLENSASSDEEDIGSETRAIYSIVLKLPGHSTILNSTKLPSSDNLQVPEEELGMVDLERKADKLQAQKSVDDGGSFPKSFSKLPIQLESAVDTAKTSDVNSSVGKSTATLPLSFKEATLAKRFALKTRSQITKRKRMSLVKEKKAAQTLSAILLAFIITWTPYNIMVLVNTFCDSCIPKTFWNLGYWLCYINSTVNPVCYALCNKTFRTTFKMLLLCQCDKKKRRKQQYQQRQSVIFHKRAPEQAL

O=C(OC1CN2CCC1CC2)N(CCc1ccc(F)cc1)c1ccccc1 (racemic)
Imax [1]: 100% | Ki [2]: 1.8 nM | Imax [3]: 99.8% | Ratio Ki [4]: 1.1 | Imax [5]: 99.8% | Imax [6]: 99.9% | Imax [7]: 100%
